These results are taken from ChEMBL document CHEMBL5033998, “Discovery of DDO-2213 as a Potent and Orally Bioavailable Inhibitor of the WDR5-Mixed Lineage Leukemia 1 Protein-Protein Interaction for the Treatment of MLL Fusion Leukemia” (J Med Chem, 2021).

Data set [1] deals with Histone-lysine N-methyltransferase 2A/WDR5 (Homo sapiens, UniProt P61964). The experiment in a line: Inhibition of MLL1-WDR5 (unknown origin) protein-protein interaction using Thr-FAM as probe by fluorescence polarization competition assay. A digest of the protocol:
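Competitive FP with WDR5 and 10mer-Thr-FAM probe in 100 mM KH2PO4, 25 mM KCl, 0.01% Triton X-100, pH 6.5; read at λex 485 ± 25 nm, λem 535 ± 25 nm. IC50 from three independent replicates ± SD.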

Data set [2] concerns the target Histone-lysine N-methyltransferase 2A/WDR5 (Homo sapiens) (UniProt P61964+Q03164). The experiment in a line: Inhibition of MLL1-WDR5 (unknown origin) protein-protein interaction at 100 uM by competitive fluorescence polarization assay. For orientation: Polarisation of emitted light reports the rotation of a fluorescent probe.
Data set [3] can be described thus: Permeability of compound at pH 7.4 incubated for 4 hrs by PAMPA assay. It counts as ADME. The note with it: read-out: permeability. The gist of the method: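 Double-sink PAMPA: compound diluted in pH 7.4 donor buffer, permeation through artificial membrane to acceptor over 4 h at 25 °C; donor and acceptor read by UV; mean ± SD of three independent experiments.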
On the technique in general: PAMPA measures passive passage across an artificial lipid membrane.

Data set [4] relates to HUVEC. The experiment in a line: Antiproliferative activity against human HUVEC cells assessed as cell viability incubated for 72 hrs by CCK8 assay. It counts as cell-based. A digest of the protocol:
(§1)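 Cells seeded at 3000–6000 per well, exposed to inhibitor at several concentrations for 72 h; viability read with CCK8 kit. MV4-11 and K562 grown in modified IMDM + 10% FBS, pen/strep; MOLM-13 in RPMI-1640 + 10% FBS; HUVEC in modified DMEM + 10% FBS; 37 °C, 5% CO2. IC50 as mean ± SD of three independent experiments.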
A general note: Tetrazolium dyes change colour on reduction, which living cells bring about.

For data set [5], the system named is K562. The experiment in a line: Antiproliferative activity against human K562 cells assessed as cell viability incubated for 72 hrs by CCK8 assay. It counts as functional, cell-based. The conditions noted are these: K562, 72 h. The gist of the method:
as §1

Data set [6] relates to MOLM-13. The experiment in a line: Antiproliferative activity against human MOLM-13 cells assessed as cell viability incubated for 72 hrs by CCK8 assay. It counts as functional, cell-based. The note with it: MOLM-13, 72 h. A digest of the protocol: as §1
The test system of data set [7] is MV4-11. The experiment in a line: Antiproliferative activity against human MV4-11 cells assessed as cell viability incubated for 72 hrs by CCK8 assay. It counts as functional, cell-based. The note with it: MV4-11, 72 h. A digest of the protocol: as §1

In general, IC50 refers to the concentration that gives 50% inhibition. In data set [1], `CN1CCN(c2ccc([N+](=O)[O-])cc2Nc2cc(Cl)nc(N)n2)CC1` returned a half-maximal inhibitory concentration (IC50) of 20.4 µM.

For `Cc1cc(N2CCN(C)CC2)c(Nc2ncnc(Cl)c2N)cc1-c1ccc(C(=O)NCCCN2CCOCC2)cc1`, the half-maximal inhibitory concentration (IC50) in data set [1] turned out to be 465 µM.

Turning to `CN1CCN(c2ccc(-c3ccc(C(=O)N4CCC(C)(O)CC4)cc3)cc2Nc2ncnc(Cl)c2N)CC1`, the half-inhibitory concentration (IC50) in data set [1] came out at 0.16 µM.

In turn, `Nc1c(Cl)ncnc1Nc1cc([N+](=O)[O-])ccc1N1CCOCC1` showed an IC50 in data set [1] greater than 50 µM.

Compound `CN1CCC(C(=O)Nc2ccc(-c3ccc(N4CCN(C)CC4)c(Nc4ncnc(Cl)c4N)c3F)cc2)CC1` returned an IC50 in data set [1] of 105 µM.

`CN1CCC(NC(=O)c2ccc(-c3ccc(N4CCN(C)CC4)c(Nc4ncnc(Cl)c4N)c3)cc2)CC1` returned a half-inhibitory concentration (IC50) in data set [1] of 0.23 µM.

The compound `Cc1nc(Cl)cc(Nc2cc([N+](=O)[O-])ccc2N2CCN(C)CC2)n1` registered an IC50 in data set [1] greater than 50 µM.

Compound `CN1CCN(c2ccc(-c3ccc(C(=O)N4CCC(O)CC4)cc3)cc2Nc2ncnc(Cl)c2N)CC1` showed an IC50 in data set [1] of 0.11 µM.

Consider `CN1CCN(c2ccc(-c3ccc(C(=O)NCCCN4CCOCC4)cc3)cc2Nc2ncnc(Cl)c2N)CC1`, for which the IC50 in data set [1] worked out at 0.16 µM.

On to `CN1CCN(c2ccc(-c3ccc(C(=O)NC4CCOCC4)cc3)cc2Nc2ncnc(Cl)c2N)CC1`, for which the IC50 in data set [1] amounted to 0.42 µM.

As for `CN1CCN(c2ccc(-c3ccc(C(=O)N4CCOCC4)cc3)c(F)c2Nc2ncnc(Cl)c2N)CC1`, in data set [1], the half-maximal inhibitory concentration (IC50) is 117 µM.

For the compound `CN1CCN(c2ccc(-c3ccc(C(=O)NCCN4CCOCC4)cc3)c(F)c2Nc2ncnc(Cl)c2N)CC1`, the IC50 in data set [1] was 102 µM.

Regarding `Nc1c(Cl)ncnc1Nc1cc([N+](=O)[O-])ccc1N1CCN(c2ccccc2)CC1`, the IC50 in data set [1] was greater than 50 µM.

One may read the inhibition as the share of the control response that was lost under treatment. Lower therefore signals little suppression. For `CN1CCN(c2ccc([N+](=O)[O-])cc2Nc2ncnc3ccccc23)CC1`, the inhibition in data set [2] stood at 35.8%.

The compound `CN1CCN(c2ccc(-c3ccc(NC(=O)C4CCOCC4)cc3)c(F)c2Nc2ncnc(Cl)c2N)CC1` had an IC50 in data set [1] of 176 µM.

Consider `Nc1c(Cl)ncnc1Nc1cc([N+](=O)[O-])ccc1N1CCNCC1`, for which, in data set [1], the IC50 is 45.1 µM.

`CCN1CCN(C(=O)c2ccc(-c3ccc(N4CCN(C)CC4)c(Nc4ncnc(Cl)c4N)c3F)cc2)CC1` displayed an IC50 in data set [1] of 112 µM.

On to `CN1CCN(c2ccc([N+](=O)[O-])cc2Nc2ncccn2)CC1`, for which the IC50 in data set [1] is greater than 50 µM.

For the compound `CN1CCN(C(=O)c2ccc(-c3ccc(N4CCN(C)CC4)c(Nc4ncnc(Cl)c4N)c3)cc2)CC1`, in data set [1], the IC50 is 0.22 µM.

In the case of `Nc1c(Cl)ncnc1Nc1cc([N+](=O)[O-])ccc1N1CCN(CCO)CC1`, in data set [1], the IC50 is greater than 50 µM.

As to `CN1CCN(c2ccc(-c3ccc(C(=O)NCCCN4CCOCC4)cc3)c(F)c2Nc2ncnc(Cl)c2N)CC1`, the IC50 in data set [1] was found to be 69 µM.

Regarding `CN1CCN(c2ccc([N+](=O)[O-])cc2Nc2ncccc2N)CC1`, in data set [1], the IC50 was greater than 50 µM.

As for `Cc1c(Cl)ncnc1Nc1cc([N+](=O)[O-])ccc1N1CCN(C)CC1`, the 50% inhibitory concentration (IC50) in data set [1] was greater than 50 µM.

In the case of `Cc1nc(Cl)c(N)c(Nc2cc([N+](=O)[O-])ccc2N2CCN(C)CC2)n1`, the half-maximal inhibitory concentration (IC50) in data set [1] is 12.1 µM.

In data set [1], `CN1CCN(c2ccc(-c3ccc(C(=O)NCCN4CCOCC4)cc3)cc2Nc2ncnc(Cl)c2N)CC1` gave a 50% inhibitory concentration (IC50) of 0.18 µM.

As to `CN1CCN(c2cc(F)c(-c3ccc(C(=O)NCC4CCOCC4)cc3)cc2Nc2ncnc(Cl)c2N)CC1`, the Papp at 4 h in data set [3] is 16.9 ×10⁻⁶ cm/s. In addition, the half-inhibitory concentration (IC50) was greater than 100 µM in data set [4]; 81.7 µM in data set [5]; 36 µM in data set [1]; 12.3 µM in data set [6]; 15.7 µM in data set [7].

In data set [1], `CN1CCN(c2cc(F)c(-c3ccc(C(=O)N4CCC(O)CC4)cc3)cc2Nc2ncnc(Cl)c2N)CC1` yielded an IC50 of 33 µM.

On to `CCN1CCN(c2ccc([N+](=O)[O-])cc2Nc2ncnc(Cl)c2N)CC1`, for which the IC50 in data set [1] stood at 38.1 µM.

Turning to `CN1CCN(c2cc(F)c(-c3ccc(C(=O)NCCCN4CCOCC4)cc3)cc2Nc2ncnc(Cl)c2N)CC1`, the Papp at 4 h in data set [3] was 9.14 ×10⁻⁶ cm/s. Also, the IC50 is greater than 100 µM in data set [4]; 70.1 µM in data set [5]; 0.021 µM in data set [1]; 17.3 µM in data set [6]; 25.6 µM in data set [7].

For the compound `CN1CCN(c2cc(F)c(-c3ccc(C(=O)N4CCOCC4)cc3)cc2Nc2ncnc(Cl)c2N)CC1`, the Papp at 4 h in data set [3] came to 13.7 ×10⁻⁶ cm/s. Also, the IC50 was greater than 100 µM in data set [4]; 88.7 µM in data set [5]; 36 µM in data set [1]; 16.5 µM in data set [6]; 19.6 µM in data set [7].

In turn, `CN1CCN(c2ccc([N+](=O)[O-])cc2Nc2cc(N3CCC3)ncn2)CC1` gave a half-maximal inhibitory concentration (IC50) in data set [1] greater than 50 µM.

`CN1CCN(c2ccc(-c3ccc(NC(=O)CC4CCOCC4)cc3)c(F)c2Nc2ncnc(Cl)c2N)CC1`: the concentration for half-maximal inhibition (IC50) in data set [1] was found to be 85 µM.

In the case of `CN1CCN(c2ccc([N+](=O)[O-])cc2Nc2nccc(N)n2)CC1`, the IC50 in data set [1] is greater than 50 µM.

Regarding `CN1CCN(c2ccc([N+](=O)[O-])cc2Nc2ncnc(Cl)c2[N+](=O)[O-])CC1`, the IC50 in data set [1] is greater than 50 µM.

The compound `CN1CCN(c2ccc([N+](=O)[O-])cc2Nc2ncncc2N)CC1` registered a 50% inhibitory concentration (IC50) in data set [1] greater than 50 µM.

Turning to `CN1CCN(c2cc(F)c(-c3ccc(C(=O)NCCN4CCOCC4)cc3)cc2Nc2ncnc(Cl)c2N)CC1`, the Papp at 4 h in data set [3] was 10.5 ×10⁻⁶ cm/s. Also, the IC50 is greater than 100 µM in data set [4]; greater than 100 µM in data set [5]; 74 µM in data set [1]; 23.1 µM in data set [6]; 27.7 µM in data set [7].

On to `Nc1c(Cl)ncnc1Nc1cc([N+](=O)[O-])ccc1N1CCN(C2CC2)CC1`, for which the IC50 in data set [1] was greater than 50 µM.

In data set [1], `CN1CCN(c2ccc([N+](=O)[O-])cc2Nc2cc(N3CCCC3)ncn2)CC1` returned a 50% inhibitory concentration (IC50) greater than 50 µM.

Take `Cc1c(-c2ccc(C(=O)N(C)C)cc2)ccc(N2CCN(C)CC2)c1Nc1ncnc(Cl)c1N`: the IC50 in data set [1] was found to be 0.67 µM.

In data set [1], `CN1CCN(c2ccc([N+](=O)[O-])cc2Nc2cc(N(C)C)ncn2)CC1` showed a half-inhibitory concentration (IC50) greater than 50 µM.

In data set [1], `CN1CCN(c2ccc(-c3ccc(C(=O)N(C)C)cc3)c(F)c2Nc2ncnc(Cl)c2N)CC1` had a half-maximal inhibitory concentration (IC50) of 240 µM.

For `CN1CCN(c2ccc(-c3ccc(C(=O)N4CCOCC4)cc3)cc2Nc2ncnc(Cl)c2N)CC1`, the IC50 in data set [1] is 0.19 µM.
